This is an account of results in PubChem BioAssay AID449763 (Sanford-Burnham Center for Chemical Genomics, 2010).

The campaign covered roughly 330,000 compounds. About 1,100 (0.33%) were called active.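 How the source made its calls: active means at 10 µM dose, activation of 40% or more, normalized to positive control; inactive means the rest.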 For the sample, actives were picked, then their nearest neighbours and some compounds at random.

The assay is described as follows: PERK-eIF2a-CHOP pathway stimulators – cell-based, CHO-CHOP luciferase reporter, luminescence, uHTS, primary screen (AID 449763).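 Further: 100% = tunicamycin at 10 µg/mL and 0% = DMSO alone.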 The conditions noted are these: UPR activation, at 10 µM, active compounds read high, percent of tunicamycin response over DMSO baseline. In a few lines: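 Assay system: CHO-CHOP cells, stable luciferase reporter of PERK-eIF2a-CHOP signalling / Buffer or medium: F12 plus 10% serum / Compound dosing: one dose, 10 µM in 0.5% DMSO / Times: 6 h compound treatment, 37 °C / Technique: luciferase luminescence / Read-out: % reporter activation, DMSO baseline versus tunicamycin full activation / Benchmarks: tunicamycin and DMSO controls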
A general note: In a reporter assay the amount or activity of a reporter protein is the signal.
On to `Nc1nc(CC(=O)CSc2ccc(Cl)cc2)nc(Nc2ccc(F)cc2)n1`, for which the activation was 42.4% (active).
The value for `Cc1cccnc1NC(=O)Cn1c(=O)oc2ccccc21` was -1.26% (inactive); that for `CCn1c(SCC(=O)Nc2cc(C)ccc2C)nnc1-c1cnccn1` was -1.53% (inactive); that for `COc1ccc(N=C2SC(C(=O)Nc3ccc(F)cc3)CC(=O)N2C)cc1` (stereo not given) was -0.141% (inactive).
`O=C(NCCCn1ccnc1)C(=O)c1cn(CC(=O)N2CCCCCC2)c2ccccc12`: the activation was 1.32% (inactive).
In the case of `CC(C)NC(=S)N1CCN(S(C)(=O)=O)CC1`, the activation is 0.831% (inactive).
Regarding `CCOC(=O)c1ccc(NC(=O)c2nc[nH]c2C(=O)N[C@@H](CCCCNC(=O)OC(C)(C)C)C(=O)OC(C)(C)C)cc1`, the activation is 2.33% (inactive).
On to `COc1ccc(NC(=O)c2nc(-n3nc(C)cc3C)ccc2Cl)cc1Cl`, for which the activation is -0.184% (inactive).
The value for `Cc1ccccc1CN(c1ccc(C(=O)NCC2CCCO2)cc1)S(C)(=O)=O` (stereo not given) was -1.43% (inactive).
`Cc1cccc(NC(=O)C2CC(=O)OC23CCCC3)c1` (stereo not given): the activation was 0.24% (inactive).
Next, `COC(=O)C(=Nc1ccccc1)/C(C(=O)C(=O)N(C)c1ccccc1)=C(\O)c1ccc(Cl)cc1`: 0.244% (inactive).
The value for `CCc1ccc(N(C(=O)c2csnn2)C(C(=O)NC2CCCCC2)c2ccncc2)cc1` (stereo not given) was -1.98% (inactive); that for `COc1cccc2sc(Nc3nc(C)c(C(C)=O)s3)nc12` was 309% (active); that for `COC(=O)c1ccc(C(=O)OC)c(NC(=S)N2CCN(c3cc(Cl)ccc3C)CC2)c1` was 1.94% (inactive).
Next, `Cc1ccc(S(=O)(=O)CCC(=O)OCc2ccccc2)cc1`: 0.112% (inactive); `CC(=O)Nc1ccc(NC(=O)C(C)OC(=O)c2ccccc2C(=O)c2ccc(Cl)c([N+](=O)[O-])c2)cc1` (stereo not given): 12.1% (inactive).
Take `CCOc1ccccc1CN1CCN(C2CCC2)CC1CCO` (stereo not given): the activation is 1.34% (inactive).
`COc1ccc(C2=NOC(Cn3nc(C(=O)NCc4ccc5c(c4)OCO5)cc3-c3ccccc3)C2)cc1` (stereo not given): the activation was 0.69% (inactive).
The value for `Cc1c(CN2CCC(n3nccc3NC(=O)CCc3ccccc3)CC2)cnn1C` was 1.65% (inactive); that for `Cc1nc2ccc(NC(=O)c3cccc(S(=O)(=O)N4CCOCC4)c3)cc2s1` was 1.06% (inactive); that for `Cc1ccc(-c2ccc(/C=C(\C#N)C(N)=S)o2)c([N+](=O)[O-])c1` was 3.33% (inactive).
The value for `Cc1ccc(OCC(=O)Nc2ccc(NC(=O)c3cccs3)cc2)c(C)c1` was 0.176% (inactive).
Next, `CC(C)CNc1ncnc2c1cnn2Cc1ccc(Cl)cc1`: 2.5% (inactive); `O=C(N/N=C\c1cc2c(cc1Cl)OCO2)c1ccc(Br)s1`: 51.5% (active).
As for `O=C(c1cccs1)N1CCCC(c2nc(-c3ccc(F)cc3)no2)C1` (stereo not given), the activation was 1.93% (inactive).
Next, `Cc1ccc(Oc2nc(-c3ccccn3)nc3ccccc23)cc1`: 48.5% (active); `CCc1noc(C)c1C(=O)NNC(=O)c1ccc(F)cc1`: -0.408% (inactive).
The value for `Cc1ccc(OCc2nnc(SC3CCc4ccccc4C3=O)n2C)cc1` (stereo not given) was 0.0439% (inactive); that for `CCn1c(SCc2ccccc2)nc2cc(OC)c(OC)cc2c1=O` was -0.179% (inactive); that for `COc1ccc(C(C[N+](=O)[O-])n2nc(C)cc2C)cc1` (stereo not given) was 59.5% (active).
On to `COc1cc(/C=C2/C(=O)ON=C2C)ccc1OCc1cccc(F)c1`, for which the activation was 30.3% (inactive).
Next, `Cc1ccc(S(=O)Cc2ccc(C(=O)N3CCN(C4CCCCC4)CC3)o2)cc1` (stereo not given): -0.502% (inactive).
The value for `COc1ccc(OC)c(Nc2nc(-c3ccc(O)c(O)c3)cs2)c1` was 74.3% (active); that for `O=C(/C(=C/c1cccc(Cl)c1)c1nc2ccccc2[nH]1)c1ccccc1` was 349% (active).
Next, `COc1ccc(-c2ccc(Nc3ccc(S(=O)(=O)N4CCCC4)cc3)nn2)cc1OC`: 3.88% (inactive).
Consider `CCCC1CC(C)(C(=O)Cn2[nH]c(=O)ccc2=O)OC1=O` (stereo not given), for which the activation was 1.35% (inactive).
Turning to `O=C(CSCc1ccccc1)Nc1ccccc1`, the activation is 2.11% (inactive).
Next, `C[C@H](C(=O)CC(=O)OC(C)(C)C)[C@H](O)c1ccc(C(F)(F)F)cc1`: 1.59% (inactive); `CCCCCC(=O)NC(=S)NNC(=O)c1ccc([N+](=O)[O-])cc1`: -1.39% (inactive).
Next, `O=C(COc1ccccc1O)NC1CCCC1`: 3.04% (inactive).
The value for `OCCNc1nc(Nc2ccc(Cl)c(Cl)c2)nc2ccccc12` was 51.9% (active).
Take `O=C(NCCCCO)C(F)(F)C(F)(F)C(F)(F)C(=O)NCCCCO`: the activation is 2.68% (inactive).
Regarding `O=C(CSc1ccccc1)Nc1ccc(C(=O)Nc2cccc(O)c2)cc1`, the activation is 2.1% (inactive).
The value for `COc1cc(NS(=O)(=O)c2ccc3ccccc3c2)c2ncccc2c1` was 409% (active).
Next, `COc1ccc(C(=O)CSc2nnnn2C)c(OC)c1`: 0.876% (inactive).
The value for `CCCCC[C@H]1CN(C2CCCCC2)C(=O)[C@@H]1CC(=O)NCc1ccc(OC)cc1` was 0.258% (inactive).
On to `COC(=O)c1ccc(C(=O)NC2CC(C)(C)Cc3c2cnn3-c2ccc(F)cc2)nc1` (stereo not given), for which the activation was 0.891% (inactive).
The value for `Cc1ccc(CN2CCN(c3ncccn3)CC2)c(C)c1` was 0.144% (inactive); that for `COc1ccccc1N=C(C)C1=C(O)COC1=O` was -0.0733% (inactive).
The value for `NC(=O)CC[C@@H]1NC(=O)[C@@H]2CCCN2C(=O)c2cc([N+](=O)[O-])cc(F)c2NCCC[C@@H](C(N)=O)NC1=O` was -0.0942% (inactive); that for `Cc1cc(N/N=C\c2ccc(Br)cc2)nc(-n2nc(C)cc2C)n1` was 49.5% (active).
Next, `Cc1cc(C)nc(SCC(=O)N(C)C)n1`: -0.00178% (inactive).
Regarding `COC(=O)c1c(NC(=O)CCN2CCOCC2)sc2c1CCCC2`, the activation was 0.577% (inactive).
The value for `CCOc1cc(N2CCOCC2)c(OCC)cc1NC(=O)C1=NN(c2cccc(C)c2)C(=O)CC1` was 1.02% (inactive); that for `COc1ccc(OC)c(-c2csc(NC(=O)C3=NNC(=O)CC3)n2)c1` was -1.74% (inactive).
Next, `Nc1nc(SCC(=O)NN(c2ccccc2)c2ccccc2)n[nH]1`: -0.687% (inactive); `CC1CC2=C(CC1/C=N/NC(N)=S)C(C)(C)CCC2` (stereo not given): 67.6% (active).
The value for `CCOCCCn1c(NN)nc2ccccc2c1=O` was 1.17% (inactive); that for `CCn1nc(C)c(CNC(=O)C2CCC(=O)N(Cc3cccc(F)c3)C2)c1C` (stereo not given) was 0.585% (inactive); that for `CCN(CC)C(=O)Cn1cc(S(=O)(=O)CC(=O)NCc2ccc3c(c2)OCO3)c2ccccc21` was -0.829% (inactive).
